Assay results gathered from unrelated publications.
Compare with care: the assays were run in different laboratories.
Sample: plasma
Route: oral

SMILES	host	dose	setting	Cmax [ng/mL]
Cn1cc(Nc2nc(N)nc(-c3cccc(-n4ccc5cc(C6CC6)cc(F)c5c4=O)c3CO)n2)cn1	human	5 mg	single dose, fasted, suspension	28.6
COc1ccc([C@@H](O)c2cc(-c3ncnc4cc(N5CCOCC5)ccc34)c(F)cc2Cl)nn1	human	150 mg	single dose, patients	1460
N[C@@H]1c2cccnc2[C@H](OC(=O)N2CCC(n3c(=O)[nH]c4ncccc43)CC2)CC[C@H]1c1cccc(F)c1F	human	75 mg	single dose	923
CN1CC[C@@H](c2c(O)cc(O)c3c(=O)cc(-c4ccc(C(F)(F)F)cc4Cl)oc23)[C@@H]1CO	human	50 mg	patients	86.3
CC(C)n1c(Nc2cccnc2)nc2cnc(Nc3ccc(N4CCN(C)CC4)cc3)nc21	male human	100 mg	single dose	45.7
Cl.[2H]C([2H])([2H])CC(=O)c1cnc(NC(=O)C2CC2)cc1Nc1cccc(-c2ncn(C([2H])([2H])[2H])n2)c1OC	human	20 mg	multiple doses, once daily, fasted	132
CNC(=O)n1ccc2cc(Oc3ccnc(NC(=O)c4ccc(C5CCN(CCO)CC5)cc4)c3)c(OCCOC)cc21	human	35 mg	single dose, fed, healthy volunteers	6.81
C[C@H](O)C(=O)C1=Nc2c(nc(N)[nH]c2=O)NC1	human	20 mg/kg	single dose, healthy volunteers	1.51
CC(=O)N[C@H]1CC[C@H](NC(=O)CN2CCN(c3nncc(-c4ccc(C)cc4)n3)CC2)CC1	male human	100 mg	single dose, fasted	1070
